APJ ag = agonists of human apelin receptor APJ, primary screen, CHO-K1 cells, PathHunter beta-arrestin, luminescence | P35414 | 0% DMSO wells, 100% apelin | activation, % at 20 µM | 0.11% of 330,000 active;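 active = activation more than six SD over the plate average, tested at 20 µM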;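 also: 0% = DMSO alone and 100% = apelin-13 at 10 nM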
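Assay system – PathHunter CHO-K1 APJ (AGTRL-1) beta-arrestin reporter cells · Compound – one dose, 20 µM compound, 1% DMSO · Timing – compound 90 min 25 °C, reagent 1 h · Measured by – luminescence from split beta-galactosidase complementation, Galacton Star/Emerald II substrate · Measure – beta-arrestin recruitment to APJ as agonist activity, luminescent signal · Benchmarks – DMSO vs Apelin-13 10 nM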
CCR6 antagonist = CCR6 receptor antagonists, primary screen, cell-based, CHO-K1, luminescence, beta-arrestin, uHTS; inhibition, % at 20 µM; C-C chemokine receptor type 6 (Homo sapiens), P51684; CHO-K1 CCR6 PathHunter beta-arrestin, CCL20-stimulated; 0.49% of 340,000 active; AID 493098, 2011;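 active = compounds whose inhibition of the agonist-driven luminescence signal at 20 µM reaches about 50%, limit read from the data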;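 also: cells stimulated with CCL20 at 14 nM final; plate controls were DMSO with CCL20 for no effect and DMSO without agonist for full effect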
Target sequence (P51684 whole entry, looked up): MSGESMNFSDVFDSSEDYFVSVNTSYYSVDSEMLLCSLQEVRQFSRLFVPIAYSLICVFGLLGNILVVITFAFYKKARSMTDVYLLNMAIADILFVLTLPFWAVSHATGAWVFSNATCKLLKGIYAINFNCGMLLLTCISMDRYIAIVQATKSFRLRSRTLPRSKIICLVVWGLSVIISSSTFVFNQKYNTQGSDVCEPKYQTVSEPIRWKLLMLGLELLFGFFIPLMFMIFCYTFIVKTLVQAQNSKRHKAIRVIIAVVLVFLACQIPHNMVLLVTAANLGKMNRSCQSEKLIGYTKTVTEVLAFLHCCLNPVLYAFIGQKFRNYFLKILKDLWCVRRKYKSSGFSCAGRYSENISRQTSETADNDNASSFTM
CXCR6 inh = CXCR6 receptor inhibitors, primary screen, cell-based, beta-arrestin, luminescence, CHO-K1 PathHunter, 1536-well | C-X-C chemokine receptor type 6 (Homo sapiens), O00574 | inhibition, % at 20 µM | 0.36% of 360,000 active; in the data active = inhibition above about 34%, passing the limit was not always enough;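 also: antagonist mode with CXCL16 agonist at 10 nM final; 0% = 10 nM CXCL16 with DMSO and 100% = unstimulated wells without agonist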
EBI2 antag = EBI2 receptor antagonists, beta-arrestin recruitment, primary screen, cell-based, luminescence, 7a,25-OHC stimulation, uHTS; G-protein coupled receptor 183 (Homo sapiens), P32249; 7a,25-OHC stimulated; inhibition, % at 5 µM; 0.81% of 360,000 active; in the data active = inhibition above about 38%;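 also: enzyme fragment complementation signal reports receptor beta-arrestin coupling in cells; 0% = agonist plus DMSO wells and 100% = wells without agonist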
APJ antagonist = antagonists of human apelin receptor APJ, primary screen, CHO-K1 cells, beta-arrestin complementation, luminescence | inhibition, % at 20 µM | 0.32% of 330,000 active | AID 2521, 2010 | P35414;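 active = inhibition above about 40% at 20 µM, limit read from the data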;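 also: cells challenged with 10 nM apelin-13 agonist together with compound; plate controls were apelin-13 plus DMSO wells for no effect and DMSO wells lacking apelin-13 for full effect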
CXCR6 confirm = CXCR6 receptor antagonists, confirmation, cell-based, single concentration, beta-arrestin, luminescence; AID 602409, 2012; shares compounds with CXCR6 inh; CHO-K1 CXCR6 PathHunter beta-arrestin; inhibition, % at 20 µM; 65% of 700 active;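 active = mean inhibition over four retests above 40%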;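 also: receptor stimulated with 10 nM CXCL16 agonist; beta-galactosidase fragment complementation upon beta-arrestin recruitment to receptor; plate controls were CXCL16 plus DMSO for no effect and DMSO without CXCL16 for full effect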
The depositor's hits bear a star. Hits are enriched below; roughly 1.5% of the tested compounds scored in any of these assays.

Results for CC1(c2nnc(-c3ccc(F)cc3)o2)CC(c2ccc(Cl)cc2)=NO1 (stereo not drawn) ?
APJ ag: -3; CCR6 antagonist: 13; CXCR6 inh: 3; EBI2 antag: 5; APJ antagonist: -5

How did CCn1c(-c2ccccc2Cl)nn(CC(=O)Nc2cc(Cl)ccc2Cl)c1=S do in these assays?
APJ ag: -3; CCR6 antagonist: 8; CXCR6 inh: 3; EBI2 antag: 13; APJ antagonist: 2

How did Cc1ccccc1CS(=O)(=O)c1ncc(Cl)c(C(=O)Nc2ccc(F)cc2)n1 do in these assays?
APJ ag: 0; CXCR6 inh: 58*; EBI2 antag: 53*; APJ antagonist: 0; CXCR6 confirm: 58*

What do the screens show for `CCC(=O)OCCNc1cc(Sc2nc3ccccc3[nH]2)c2nonc2c1[N+](=O)[O-]`?
CCR6 antagonist: 117*; CXCR6 inh: 102*; EBI2 antag: 33; CXCR6 confirm: 106*

Results for C=CC[C@H](CC(=O)N(CCO)Cc1ccccc1)C(=O)NC[C@H](OC(=O)[C@@H](CC=C)Cc1ccc(F)cc1)c1ccccc1 ?
APJ ag: -2; CCR6 antagonist: 24; CXCR6 inh: 48*; EBI2 antag: -1; APJ antagonist: 13; CXCR6 confirm: 19

How did CC1(C(=O)Nc2ccc3c(c2)OCCO3)CN(S(C)(=O)=O)CC(=O)N1CCc1c[nH]c2ccccc12 (stereo not drawn) do in these assays?
EBI2 antag: -1

What do the screens show for `CCc1nnc(NC(=O)c2cc(-c3ccncc3)nc3ccccc23)s1`?
APJ ag: -1; CCR6 antagonist: -3; CXCR6 inh: 47*; EBI2 antag: -11; APJ antagonist: -13; CXCR6 confirm: 29

What do the screens show for `CCCCOCCCNC(=O)C[C@@H]1C[C@@]2(C(=O)OC)CCCCC=C2N(CCc2ccc(OC)c(OC)c2)C1=O`?
EBI2 antag: 0

What do the screens show for `COC(=O)c1cn(NC(=O)c2cccc(OC)c2)c(=O)c2ccccc12`?
APJ ag: -1; CCR6 antagonist: 13; CXCR6 inh: 8; EBI2 antag: 0; APJ antagonist: 14

Results for CC1C(=O)OC2C1CCC1(C)C3(C)C(=O)C=CC213 (stereo not drawn) ?
CXCR6 inh: 29; EBI2 antag: 4

Results for C=CCNC(=O)COC(=O)c1ccc(Sc2nncn2C)c([N+](=O)[O-])c1 ?
APJ ag: -1; CCR6 antagonist: 4; CXCR6 inh: -4; EBI2 antag: -1; APJ antagonist: -34

Results for Cc1ccc(S(=O)(=O)c2ccc([N+](=O)[O-])cn2)cc1 ?
APJ ag: 2; CXCR6 inh: 55*; EBI2 antag: -6; APJ antagonist: 27; CXCR6 confirm: 74*

How did O=C(Nc1nccs1)c1sc2cc(Cl)ccc2c1Cl do in these assays?
APJ ag: -6; CCR6 antagonist: 73*; CXCR6 inh: 67*; EBI2 antag: 16; APJ antagonist: 31; CXCR6 confirm: 76*

What do the screens show for `Cc1ccc(S(=O)(=O)ON2C(=O)c3ccccc3C2=O)c(C)c1`?
CCR6 antagonist: 61*; CXCR6 inh: 67*; EBI2 antag: 4; CXCR6 confirm: 27

How did O=[N+]([O-])c1cc2no[n+]([O-])c2cc1N1CCCCC1 do in these assays?
CCR6 antagonist: 106*; CXCR6 inh: 100*; EBI2 antag: -30; CXCR6 confirm: 93*

How did CC1(C)Cc2ccccc2C(NNC(=O)c2ccccn2)=N1 do in these assays?
APJ ag: -6; CCR6 antagonist: 28; CXCR6 inh: 45*; EBI2 antag: -3; APJ antagonist: 22; CXCR6 confirm: 41*

Results for COc1ccc(Nc2oc(COc3ccc(Cl)cc3)nc2C#N)cc1 ?
APJ ag: 4; CCR6 antagonist: 11; CXCR6 inh: -2; EBI2 antag: 18; APJ antagonist: 6

How did O=C(C=Cc1ccccc1)N1CCCCC1 do in these assays?
CCR6 antagonist: 0; CXCR6 inh: -3; EBI2 antag: 21

What do the screens show for `CCOC(=O)C1=CCC(c2cc3ccccc3[nH]2)NC1` (stereo not drawn)?
EBI2 antag: -3

What do the screens show for `CCOC(CNC(=O)Cn1nc(C)c2ccccc21)OCC`?
APJ ag: -2; CCR6 antagonist: -4; CXCR6 inh: -10; EBI2 antag: -12; APJ antagonist: 12

How did Cc1cccc(NC(=O)CCC(=O)N/N=C/c2ccco2)c1 do in these assays?
APJ ag: -3; CCR6 antagonist: 18; CXCR6 inh: 78*; EBI2 antag: -4; APJ antagonist: 17; CXCR6 confirm: -3

Results for CC(=O)OCCN(C)c1cc(SC(C)C)c2nonc2c1[N+](=O)[O-] ?
APJ ag: 4; CCR6 antagonist: 25; CXCR6 inh: 6; EBI2 antag: -8; APJ antagonist: -1

What do the screens show for `CCc1nc2c(OCCC3CCCCC3)cccn2c1N(C)C(=O)c1ccc(C)cc1`?
CXCR6 inh: 42*; EBI2 antag: 29; CXCR6 confirm: 48*

How did COc1ccc(CCN(C)C(=O)CN2C(=O)NC3(CCCc4ccccc43)C2=O)cc1OC (stereo not drawn) do in these assays?
APJ ag: -2; CCR6 antagonist: 3; CXCR6 inh: 2; EBI2 antag: -12; APJ antagonist: 0

What do the screens show for `CCCCC(=O)NC(=S)NNC(=O)c1ccc(OC)cc1`?
APJ ag: -2; CCR6 antagonist: 69*; CXCR6 inh: 46*; EBI2 antag: 5; APJ antagonist: 40; CXCR6 confirm: 48*

What do the screens show for `C[C@H](CO)N1C[C@H](C)[C@H](CN(C)C(=O)Nc2ccc(F)cc2)OCc2ccccc2-c2c(n(C)c3ccccc23)C1=O`?
CXCR6 inh: 41*; EBI2 antag: -1; CXCR6 confirm: 20

Results for COc1ccccc1NC(=O)/C(C#N)=C/c1c(C)nn(-c2ccc(F)cc2)c1Cl ?
APJ ag: 4; CCR6 antagonist: -2; CXCR6 inh: -1; EBI2 antag: 43; APJ antagonist: -9

What do the screens show for `CC1=NN(c2ccc(C(=O)O)cc2)C(=O)/C1=C/c1ccc(-c2ccccc2F)o1`?
APJ ag: 8; CXCR6 inh: 7; EBI2 antag: 41; APJ antagonist: 17

Source: PubChem (Sanford-Burnham Center for Chemical Genomics)
